Measured values as given in ChEMBL document CHEMBL3102838, “Synthesis of RCAI-172 (C6 epimer of RCAI-147) and its biological activity” (2014).
Activity calls are given as the source filed them. The rule behind the calls is not given here.

Key:
Mus musculus [1] = assay: Immunomodulatory activity in mouse assessed as IFNgamma secretion at 10 ug/mL, iv relative to KRN7000; assay type: functional
Summary of the method: (§1)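 Female-unspecified mice given glycolipid via tail vein: DMSO stock (1.0 mg/mL) diluted to 10 μg/mL in Dulbecco's PBS just before use; 200 μL injected (2 μg/mouse). Retro-orbital blood drawn into heparinized capillaries at set time points and plasma prepared. Plasma IFN-γ and IL-4 quantified by cytometric bead array. Means ±SD, three mice.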

Mus musculus [2] = assay: Immunomodulatory activity in mouse assessed as increase in IL-4 secretion at 10 ug/mL, iv relative to KRN7000; assay type: functional; summary of the method: as §1
Mus musculus [3] = species: Mus musculus; assay: Ratio for reduction of IL-4 secretion in mouse to reduction of IFNgamma secretion in mouse; assay type: functional
Mus musculus [4] = assay: Immunomodulatory activity in mouse assessed as IL-4 secretion at 10 ug/mL, iv relative to KRN7000; assay type: functional; summary of the method: as §1
Mus musculus [5] = assay: Immunomodulatory activity in mouse assessed as reduction of IFNgamma secretion at 10 ug/mL, iv relative to KRN7000; assay type: functional; parameters: scale not given: the % may be the effect or the level left; summary of the method: as §1
Mus musculus [6] = assay: Immunomodulatory activity in mouse assessed as reduction of IL-4 secretion at 10 ug/mL, iv relative to KRN7000; assay type: functional; parameters: scale not given: the % may be the effect or the level left; summary of the method: as §1
Mus musculus [7] = assay: Immunostimulatory activity in C57BL/6 mouse autoimmune encephalomyelitis model assessed as decrease in IFNgamma secretion inoculated with compound-treated GM-CSF-induced dendritic cells administered on day 3 and 5 relative to KRN7000; assay type: functional; parameters: scale not given: the % may be the effect or the level left
Mus musculus [8] = assay: Immunostimulatory activity in C57BL/6 mouse autoimmune encephalomyelitis model assessed as IL-4 secretion inoculated with compound-treated GM-CSF-induced dendritic cells administered on day 3 and 5 relative to KRN7000; assay type: functional
Mus musculus [9] = assay: Immunostimulatory activity in C57BL/6 mouse autoimmune encephalomyelitis model inoculated with compound-treated GM-CSF-induced dendritic cells administered on day 3 and 5; assay type: functional, organism-based
Summary of the method: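 EAE in female C57BL/6 mice was induced on day 1 by subcutaneous MOG35-55/CFA emulsion at two lower-back sites, with an additional adjuvant given intraperitoneally on days 1 and 3. Bone-marrow GM-DC were raised with GM-CSF (10 ng/mL, 5 days), CD11c-enriched, then pulsed with glycolipid (100 ng/mL; 5×10^6 cells/mL, 24 h). Mice were scored daily to day 30 on a 0–5 scale in 0.5 steps.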

Mus musculus [10] = assay: Immunomodulatory activity in mouse assessed as reduction of IL-4 secretion at 10 ug/mL, iv relative to RCAI-147; assay type: functional; parameters: scale not given: the % may be the effect or the level left

Structure (SMILES)	Activity (Mus musculus [1])	Ratio (Mus musculus [3])	Activity (Mus musculus [4])	Activity (Mus musculus [5])	Activity (Mus musculus [6])	Activity (Mus musculus [7])	Activity (Mus musculus [8])	also measured
CCCCCCCCCCCCCCCCCCCCCCC[C@@H](O)[C@@H](O)C(=O)N[C@@H](CO[C@H]1O[C@H](CO)[C@H](O)[C@H](O)[C@H]1O)[C@H](O)[C@H](O)CCCCCCCCCCCCCC	41%	3.4						Activity (Mus musculus [2]): 138%
CCCCCCCCCCCCCCCCCCCCCCCCCC(=O)N[C@@H](CO[C@H]1O[C@H](CO)[C@H](O)[C@H](O)[C@H]1O)[C@H](O)CC[C@H](O)CCCCCCCCCCCC	64%		19%					
CCCCCCCCCCCCCCCCCCCCCCC[C@@H](O)[C@@H](O)C(=O)N[C@@H](CO[C@H]1O[C@H](CO)[C@H](O)[C@H](O)[C@H]1O)[C@H](O)[C@H](O)[C@@H](O)[C@@H](O)CCCCCCCCCCCC		14		5%	70%	<5%	>60%	
CCCCCCCCCCCCCCCCCCCCCCCCCC(=O)N[C@@H](CO[C@H]1O[C@H](CO)[C@H](O)[C@H](O)[C@H]1O)[C@H](O)CC[C@@H](O)CCCCCCCCCCCC	160%		75%					
CCCCCCCCCCCCCCCCCCCCCC[C@@H](O)[C@@H](O)[C@@H](O)C(=O)N[C@@H](CO[C@H]1O[C@H](CO)[C@H](O)[C@H](O)[C@H]1O)[C@H](O)[C@H](O)CCCCCCCCCCCCCC						<5%	>60%	
CCCCCCCCCCCCCCCCCCCCCCC[C@@H](O)[C@@H](O)C(=O)N[C@@H](CO[C@H]1O[C@H](CO)[C@H](O)[C@H](O)[C@H]1O)[C@H](O)[C@H](O)[C@@H](O)[C@H](O)CCCCCCCCCCCC		8.6		4.1%	35.3%			Activity (Mus musculus [9]): inactive; Activity (Mus musculus [10]): 61%
